Laboratory results taken from ChEMBL document CHEMBL5316274 (J Med Chem, 2023).
The source made the active and inactive calls. The calls are words filed in the database; no cut-off is given here.

Legend:
Mus musculus [1] = assay: Effect of compound on chronic morphine pelleted Swiss Webster mouse model assessed as decrease in wet-dog shake symptom at 1 mg/kg, sc and measured for 20 mins by withdrawal assay; format: functional, organism-based
Procedure, shortened: (§1)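 Male Swiss-Webster mice made dependent with chronic morphine pellets. Compound is injected and wet-dog shakes, paw tremors and jumps are counted over 20 min after each injection.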

Mus musculus [2] = assay: Effect of compound on chronic morphine pelleted Swiss Webster mouse model assessed as decrease in jump symptom at 1 mg/kg, sc and measured for 20 mins by withdrawal assay; format: functional, organism-based; procedure, shortened: as §1
Mus musculus [3] = assay: Effect of compound on chronic morphine pelleted Swiss Webster mouse model assessed as decrease in paw tremors symptom at 1 mg/kg, sc and measured for 20 mins by withdrawal assay; format: functional, organism-based; procedure, shortened: as §1
[4] = molecular target: Mu-type opioid receptor (Mus musculus) (UniProt P42866); assay: Binding affinity to mouse mu opioid receptor expressed in CHO cell membrane assessed as stimulation of [35S]-GTPgammaS binding by measuring maximal efficacy incubated for 1.5 hrs by scintillation spectroscopy analysis relative DAMGO; format: cell membranes
Procedure, shortened: (§2)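 MOR [35S]GTPγS functional assay in MOR-CHO membranes (Bmax about 2.5–4 pmol/mg). Efficacy is expressed as % of the maximal stimulation by full agonist DAMGO.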

Mu-type opioid receptor [5] = molecular target: T1, Mu-type opioid receptor (Mus musculus, UniProt P42866); assay: Binding affinity to mouse mu opioid receptor expressed in CHO cell membrane assessed as inhibition constant incubated for 1.5 hrs by competitive radioligand binding assay; format: cell membranes
[6] = Selectivity ratio, ratio of Ki for binding affinity to human delta opioid receptor expressed in CHO cell membrane to Ki for binding affinity to mouse mu opioid receptor expressed in CHO cell membrane
Mus musculus [7] = assay: Antinociceptive activity in Swiss Webster mouse assessed as increase in latency to tail withdrawal at 10 mg/kg, sc observed for 20 mins by warm water tail immersion assay; format: functional, organism-based
Procedure, shortened: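 Male Swiss-Webster mice (23–35 g, 7–8 weeks), n = 5. Compound given 10 mg/kg s.c. at time 0. Tail-flick latency is measured in 56 ± 0.1 °C water and expressed as % maximum possible effect against saline vehicle.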

Mu-type opioid receptor [8] = molecular target: T1, Mu-type opioid receptor; assay: Binding affinity to mouse mu opioid receptor expressed in CHO cell membrane assessed as [35S]GTPgammaS binding incubated for 1.5 hrs by liquid scintillation counter analysis; format: cell membranes; procedure, shortened: as §2
Mus musculus [9] = organism: Mus musculus; assay: Selectivity ratio, ratio of Ki for binding affinity to mouse kappa opioid receptor expressed in CHO cell membrane to Ki for binding affinity to mouse mu opioid receptor expressed in CHO cell membrane
[10] = molecular target: Kappa-type opioid receptor (Mus musculus, UniProt P33534); assay: Binding affinity to mouse kappa opioid receptor expressed in CHO cell membrane assessed as inhibition constant incubated for 1.5 hrs by competitive radioligand binding assay; format: cell membranes
Mus musculus [11] = assay: Effect of compound on chronic morphine pelleted Swiss Webster mouse model assessed as decrease in paw tremors symptom at 10 to 80 mg/kg, sc and measured for 20 mins by withdrawal assay; format: functional, organism-based; details: dose 10-80 mg/kg; procedure, shortened: as §1
Mus musculus [12] = assay: Antinociceptive activity in Swiss Webster mouse assessed as inhibition of morphine induced latency to tail withdrawal at 10 mg/kg, sc preincubated for 5 mins followed by morphine addition and measured after 20 mins by warm water tail immersion assay; format: functional, organism-based; details: time 25.0 min
Procedure, shortened: (§3)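 Male Swiss-Webster mice (n = 5). Compound is given s.c. at time 0 (10 mg/kg in the single-dose screen, a dose range for AD50), and morphine 10 mg/kg follows 5 min later. Tail flick is tested in 56 ± 0.1 °C water 20 min after morphine and scored as % MPE. Saline and morphine alone are the controls.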

[13] = Metabolic stability in rat liver microsomes assessed as half life; format: ADME, Microsome
Procedure, shortened: (§4)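 Human or rat liver microsomal stability, run by a contract lab. Half-life and hepatic CLint are reported.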

Mus musculus [14] = assay: Effect of compound on chronic morphine pelleted Swiss Webster mouse model assessed as decrease in wet-dog shake symptom at 10 to 80 mg/kg, sc and measured for 20 mins by withdrawal assay; format: functional, organism-based; details: dose 10-80 mg/kg; procedure, shortened: as §1
[15] = Efflux ratio of apparent permeability in human Caco-2 cells; format: ADME, cell-based
[16] = molecular target: Voltage-gated inwardly rectifying potassium channel KCNH2 (Homo sapiens, UniProt Q12809); assay: Inhibition of human ERG expressed in CHO-K1 cells with holding potential of -80 mV by automated patch clamp assay; details: CHO-K1 cells expressing human ERG
Mu-type opioid receptor [17] = molecular target: T1, Mu-type opioid receptor; assay: Antagonist activity at mouse mu opioid receptor expressed in CHO cells co-expressing Gqi5 assessed as inhibition of DAMGO induced increase in intracellular calcium flux incubated for 15 mins by Calcium flux assay; format: functional, cell-based
Procedure, shortened: (§5)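 MOR-CHO cells transiently transfected with Gqi5 (4 h at 37 °C, 5% CO2), replated and used 48 h post-transfection. For antagonist mode DAMGO is then added. Fluorescence (RFU) is read for 90 s and peak values are taken. IC50 comes from non-linear regression. Triplicates, at least four experiments.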

[18] = molecular target: Kappa-type opioid receptor (Mus musculus) (UniProt P33534); assay: Binding affinity to mouse kappa opioid receptor expressed in CHO cell membrane assessed as stimulation of [35S]-GTPgammaS binding by measuring maximal efficacy incubated for 1.5 hrs by scintillation spectroscopy analysis relative SNC80; format: cell membranes
[19] = Metabolic stability in human liver microsomes assessed as half life; format: ADME, Microsome; procedure, shortened: as §4
[20] = molecular target: Kappa-type opioid receptor (Mus musculus) (UniProt P33534); assay: Binding affinity to mouse kappa opioid receptor expressed in CHO cell membrane assessed as stimulation of [35S]-GTPgammaS binding by measuring maximal efficacy incubated for 1.5 hrs by scintillation spectroscopy analysis relative U50488H; format: cell membranes; details: filed as modulator
Procedure, shortened: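 KOR [35S]GTPγS functional assay in KOR-expressing CHO membranes. Efficacy is expressed as % of the maximal stimulation by full agonist U50,488H, with EC50 also determined. Mean of at least three independent experiments.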

[21] = Protein binding in human plasma at 10 uM and measured upto 24 hrs by equilibrium dialysis based MS analysis; format: ADME, cell-free
Mus musculus [22] = assay: Effect of compound on chronic morphine pelleted Swiss Webster mouse model assessed as decrease in jump symptom at 40 mg/kg, sc and measured for 20 mins by withdrawal assay; format: functional, organism-based; procedure, shortened: as §1
Mus musculus [23] = assay: Antinociceptive activity in sc dosed Swiss Webster mouse assessed as inhibition of morphine induced latency to tail withdrawal preincubated for 5 mins followed by morphine addition and measured after 20 mins by warm water tail immersion assay; format: functional; details: 25 min; procedure, shortened: as §3
[24] = molecular target: Mu-type opioid receptor (Mus musculus) (UniProt P42866); assay: Agonist activity at mouse mu opioid receptor expressed in CHO cells co-expressing Gqi5 assessed as increase in intracellular calcium level incubated for 15 mins by Calcium flux assay; format: functional, cell-based
Procedure, shortened: as §5, with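 “post-transfection. Cells are loaded with fluo-4 AM plus probenecid in HBSS–HEPES buffer for 45 min, then exposed to compound for 15 min (agonist mode 0.3 nM to 3 μM).” for “post-transfection.”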

[25] = Protein binding in rat plasma at 10 uM and measured upto 24 hrs by equilibrium dialysis based MS analysis; format: ADME, cell-free
Mus musculus [26] = assay: Effect of compound on chronic morphine pelleted Swiss Webster mouse model assessed as decrease in jump symptom at 50 mg/kg, sc and measured for 20 mins by withdrawal assay; format: functional, organism-based
Mus musculus [27] = assay: Effect of compound on chronic morphine pelleted Swiss Webster mouse model assessed as decrease in wet-dog shake symptom at 50 mg/kg, sc and measured for 20 mins by withdrawal assay; format: functional, organism-based
Mus musculus [28] = assay: Effect of compound on chronic morphine pelleted Swiss Webster mouse model assessed as decrease in paw tremors symptom at 50 mg/kg, sc and measured for 20 mins by withdrawal assay; format: functional, organism-based

SMILES | Emax ([4]; filed as modulator) [%] | Ki (Mu-type opioid receptor [5]) [nM] | Ratio Ki [6] | Activity (Mus musculus [7]) | EC50 (Mu-type opioid receptor [8]) [nM] | Ratio Ki (Mus musculus [9]) | Ki [10] [nM] | Activity (Mus musculus [12]) | Emax [4] [%] | also measured
C=CCN1CC[C@]23c4c5ccc(O)c4O[C@H]2C(=O)CC[C@@]3(O)[C@H]1C5 |  |  |  |  |  |  |  |  |  | Activity (Mus musculus [1]): Active; Activity (Mus musculus [2]): Active; Activity (Mus musculus [3]): Active
O=C(N[C@@H]1CC[C@@]2(O)[C@H]3Cc4ccc(O)c5c4[C@@]2(CCN3CC2CC2)[C@H]1O5)c1cccc2c([N+](=O)[O-])c[nH]c12 | 60.9 | 0.54 | 47.5 | Active | 1.13 | 1.5 | 0.8 |  |  | 
Cc1cc2cccc(C(=O)N[C@H]3CC[C@@]4(O)[C@H]5Cc6ccc(O)c7c6[C@@]4(CCN5CC4CC4)[C@H]3O7)c2[nH]1.Cl |  | 0.59 |  |  | 3.86 | 3.6 | 2.1 | Active | 12 | Activity (Mus musculus [11]): Active; t1/2 [13]: > 1 h; Activity (Mus musculus [14]): inactive; Ratio [15]: 2.2; IC50 [16]: 0.14 nM; IC50 (Mu-type opioid receptor [17]): 87.5 nM; Emax [18]: 26.7%; t1/2 [19]: > 1 h; Emax [20]: 73.9%; PPB [21]: 99%; Activity (Mus musculus [22]): Active; ED50 (Mus musculus [23]): 10.6 mg/kg; Activity [24]: inactive; PPB [25]: 96%
O=C(N[C@@H]1CC[C@@]2(O)[C@H]3Cc4ccc(O)c5c4[C@@]2(CCN3CC2CC2)[C@H]1O5)c1cccc2cc(-c3ccccc3)[nH]c12 |  | 3.26 | 7.3 |  | 5.44 | 0.4 | 1.14 | inactive | 10.2 | 
Cc1c[nH]c2c(C(=O)N[C@@H]3CC[C@@]4(O)[C@H]5Cc6ccc(O)c7c6[C@@]4(CCN5CC4CC4)[C@H]3O7)cccc12 | 44 | 0.46 |  | Active | 1.22 |  | 1.01 |  |  | 
O=C(N[C@@H]1CC[C@@]2(O)[C@H]3Cc4ccc(O)c5c4[C@@]2(CCN3CC2CC2)[C@H]1O5)c1cccc2c(Cl)c[nH]c12 | 59.5 | 0.62 | 7.2 | Active | 1.05 | 0.5 |  |  |  | 
O=C(N[C@H]1CC[C@@]2(O)[C@H]3Cc4ccc(O)c5c4[C@@]2(CCN3CC2CC2)[C@H]1O5)c1cccc2cc[nH]c12 |  |  |  |  |  |  |  |  | 19.1 | Activity (Mus musculus [26]): inactive; Emax ([18]; filed as modulator): 76.8%; Emax [20]: 48.3%; Activity (Mus musculus [27]): inactive; Activity (Mus musculus [28]): Active; ED50 (Mus musculus [23]): 2.07 mg/kg
O=C(N[C@H]1CC[C@@]2(O)[C@H]3Cc4ccc(O)c5c4[C@@]2(CCN3CC2CC2)[C@H]1O5)c1cccc2c(Br)c[nH]c12 |  | 0.93 | 20.6 |  | 2.46 | 5.7 | 5.28 | inactive | 14.9 | 
